Activity calls are given as the source filed them. The rule behind the calls is not given here.
Assays:
[1] = GSH reactivity assessed as reaction rate measured at 1 equiv of GSH upto 24 hrs by HPLC analysis; type: ADME
[2] = Toxicity in Sprague-Dawley rat assessed as effect on blood pressure at 950 microg/kg, iv measured upto 24 hrs; type: organism-based; conditions: in vivo, 0.95 mg/kg, dose 950 µg/kg
In short: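 Male Sprague-Dawley rats (12 weeks, 200−220 g, SPF housing, free chow and water) received a single iv tail-vein injection of test compound or vehicle control, n = 3 per group, followed by blood pressure measurement.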

Rattus norvegicus [3] = assay: Neuroprotective activity against middle cerebral artery occlusion-induced ischemia-reperfusion injury Sprague-Dawley rat model assessed as decrease in neurologic deficit scores at 95 to 9500 microg/kg, iv treated immediately reperfusion measured after 24 hrs; type: functional, organism-based; conditions: dose 95-9500 µg/kg
In short: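 Male SD rats (12 weeks, 200–220 g; N = 8/group) underwent MCAO under […] (350 mg/kg) using a nylon intraluminal suture for 2 h, then reperfusion. Compound (95, 950 or 9500 μg/kg) was given iv immediately after reperfusion; where used, PTIO 1 mg/kg iv was given 30 min before. At 24 h, blinded scoring covered Longa neurological deficit, TTC infarct area/whole area, and edema from wet/dry brain weight (105 °C, 24 h).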

Rattus norvegicus [4] = assay: Neuroprotective activity against middle cerebral artery occlusion-induced ischemia-reperfusion injury Sprague-Dawley rat model assessed as decrease in cerebral infarct volume at 95 to 9500 microg/kg, iv pretreated for 2 hrs followed by reperfusion measured after 24 hrs; type: functional, organism-based; conditions: dose 95-9500 µg/kg
In short: (§1)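 Male SD rats (N = 8/group) were dosed iv at 95, 950 or 9500 μg/kg 2 h before 2 h MCAO (nylon suture, chloral hydrate anesthesia), then reperfused. Where used, PTIO 1 mg/kg iv was given 30 min before compound. At 24 h, blinded assessment covered Longa deficit score, TTC-stained 2 mm sections (infarct area/whole area), and edema by wet/dry weight.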

Rattus norvegicus [5] = assay: Neuroprotective activity against middle cerebral artery occlusion-induced ischemia-reperfusion injury Sprague-Dawley rat model assessed as increase in AuroraB + cells in cerebral ischemic penumbra at 95 to 950 microg/kg, iv treated immediately reperfusion measured after 24 hrs by immunofluoresence assay; type: functional, organism-based; conditions: dose 95-950 µg/kg
Rattus norvegicus [6] = assay: Neuroprotective activity against middle cerebral artery occlusion-induced ischemia-reperfusion injury Sprague-Dawley rat model assessed as decrease in cerebral infarct volume at 950 microg/kg, iv pretreated for 2 hrs followed by reperfusion measured after 24 hrs in presence of PTIO; type: functional, organism-based; conditions: dose 950.0 µg/kg; in short: as §1
Rattus norvegicus [7] = assay: Neuroprotective activity against middle cerebral artery occlusion-induced ischemia-reperfusion injury Sprague-Dawley rat model assessed as increase in NQO1 expression in cerebral ischemic penumbra at 950 microg/kg, iv treated immediately reperfusion measured after 24 hrs; type: functional, organism-based; conditions: dose 950.0 µg/kg
In short: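 MCAO rat brain paraffin sections (3 μm) were blocked with 10% goat serum and stained by IHC for NQO-1 and HO-1 (1:200) and phospho-Nrf2 (1:100), with DAB detection and rabbit IgG as negative control. Average optical density of positive cells was scored blinded over five fields per sample.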

Cortical neurone [8] = assay: (§2) Neuroprotective activity against in OGD/R-induced rat cortical neuron cytotoxicity assessed as activation of NO/cGMP/PKG pathway by measuring increase in PKG expression pretreated at 1.8 uM for 24 hrs followed by subjected to OGD for 2 hrs measured after 24 hrs under normoxic condition by Western blot analysis; type: functional, tissue-based
Cortical neurone [9] = assay: as §2, with “cGMP level” for “PKG expression”, “condition in presence of NS2028” for “condition”, “ELISA” for “Western blot analysis”; type: functional, tissue-based

Question: For `O=C(/C(=C/c1ccccc1)C[N+](=O)[O-])c1ccccc1`, which Activity [1] is on record?
Answer: The Activity was 0.0214 h⁻¹.

Question: What about the Activity [2] of the same molecule?
Answer: The Activity was “Non-Toxic”.

Question: And the Activity (Rattus norvegicus [3])?
Answer: Its Activity is “Active”.

Question: What about the Activity (Rattus norvegicus [4]) of the same molecule?
Answer: Its Activity is “Active”.

Question: And the Activity (Rattus norvegicus [5])?
Answer: The Activity was “Active”.

Question: And the Activity (Rattus norvegicus [6])?
Answer: Its Activity is “inactive”.

Question: What about the Activity (Rattus norvegicus [7]) of the same molecule?
Answer: Its Activity is “Active”.

Question: What about the Activity (Cortical neurone [8]) of the same molecule?
Answer: The Activity was “Active”.

Question: What about the Activity (Cortical neurone [9]) of the same molecule?
Answer: Its Activity is “inactive”.

From ChEMBL document CHEMBL5029154, “Design, Synthesis, and Biological Evaluation of Organic Nitrite (NO2-) Donors as Potential Anticerebral Ischemia Agents” (J Med Chem, 2021)
